# According to ChEMBL document CHEMBL2384906, “Biological activity, design, synthesis and structure activity relationship of some novel derivatives of curcumin containing sulfonamides” (Eur J Med Chem, 2013):
# Active and inactive are the calls of the source. The rule behind the calls is not given here.
# Tests used:
# Staphylococcus aureus [1] = assay: Antimicrobial activity against Staphylococcus aureus ATCC 11632 assessed as diameter of inhibition zone at 80 uM after 24 hrs by Kirby -Baur disc diffusion method; assay type: functional; details: ATCC 11632, 24 h, read-out: DIZ
# Method in brief: (§1)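 Kirby-Bauer disc diffusion was used. Acetone stocks (160 µM) were serially doubled down to 80, 40 and 20 µM. 4 µL of each went onto 5 mm sterile paper discs, which were dried 30 min at 50 °C. Inoculum was 1.5 × 10⁸ CFU/mL diluted to 3 × 10² CFU/mL, and 50 µL was spread on Mueller-Hinton agar. After 24 h at 37 °C the inhibition-zone diameter was measured. Ciprofloxacin served as positive control.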
# Mus musculus = assay: Antiinflammatory activity in mouse assessed as inhibition of carrageenan-induced increase in paw volume at 200 mg/kg administered 1 hr prior to carrageenan challenge measured after 3 hrs relative to control; assay type: functional
# Method in brief: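 Mice were fasted 2 h and placed in groups of five. Controls received saline i.p. Phenylbutazone was given at 100 mg/kg i.p., curcumin at 200 mg/kg i.p., and derivatives at 200 mg/kg. After 1 h, 0.1 mL of 1% carrageenan in saline was injected subplantar into the right hind paw. Paw volume was followed by plethysmometer for 3 h, and % inhibition was calculated as (Vc − Vt)/Vc × 100.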
# Aspergillus flavus [2] = assay: Antifungal activity against Aspergillus flavus MTCC 1021 assessed as zone of inhibition at 40 uM after 48 hrs by disc diffusion method; assay type: functional; details: MTCC 1021, 48 h, read-out: IZ
# Method in brief: (§2)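 Spores from 4-day potato dextrose agar cultures, suspended in sterile water at 1.5 × 10⁵ CFU/mL. 0.2 mL was spread on potato dextrose agar. 5 mm filter-paper discs soaked with test compound were laid on the lawn. Incubation was 48 h at 28 °C, then the inhibition zone was measured in mm. Fluconazole was the positive control and acetone the negative control.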
# Staphylococcus aureus [3] = assay: Antimicrobial activity against Staphylococcus aureus ATCC 11632 assessed as diameter of inhibition zone at 20 uM after 24 hrs by Kirby -Baur disc diffusion method; assay type: functional; details: ATCC 11632, 24 h, read-out: DIZ; method in brief: as §1
# Salmonella typhi [4] = assay: Antimicrobial activity against Salmonella typhi ATCC 23564 after 24 hrs by broth micro serial dilution method; assay type: functional, Salmonella enterica subsp. enterica serovar Typhi; details: Salmonella enterica, ATCC 23564, 24 h
# QG-56 = assay: Cytotoxicity against human QG56 cells after 24 hrs by MTT assay; assay type: functional, cell-based
# Method in brief: (§3)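 The MTT assay seeded 5 × 10⁴ cells per well and grew them 24 h in RPMI 1640 with compound at 2.5–200 µM. Medium without cells was the blank and adriamycin the positive control. MTT was added for 4 h at 37 °C, formazan was solubilised, and absorbance was read at 570 nm. IC50 is the concentration that cuts viability 50% against untreated cells.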
# Pseudomonas aeruginosa [5] = assay: Antimicrobial activity against Pseudomonas aeruginosa ATCC 15499 assessed as diameter of inhibition zone at 20 uM after 24 hrs by Kirby -Baur disc diffusion method; assay type: functional; method in brief: as §1
# Pseudomonas aeruginosa [6] = assay: Antimicrobial activity against Pseudomonas aeruginosa ATCC 15499 assessed as diameter of inhibition zone at 40 uM after 24 hrs by Kirby -Baur disc diffusion method; assay type: functional; details: ATCC 15499, 24 h, read-out: DIZ; method in brief: as §1
# Staphylococcus aureus [7] = assay: Antimicrobial activity against Staphylococcus aureus ATCC 11632 assessed as diameter of inhibition zone at 40 uM after 24 hrs by Kirby -Baur disc diffusion method; assay type: functional; details: ATCC 11632, 24 h, read-out: DIZ; method in brief: as §1
# Curvularia lunata [8] = assay: Antifungal activity against Curvularia lunata MTCC 581 assessed as zone of inhibition at 40 uM after 48 hrs by disc diffusion method; assay type: functional; details: MTCC 581, 48 h, read-out: IZ; method in brief: as §2
# Pseudomonas aeruginosa [9] = assay: Antimicrobial activity against Pseudomonas aeruginosa ATCC 15499 assessed as diameter of inhibition zone at 80 uM after 24 hrs by Kirby -Baur disc diffusion method; assay type: functional; details: ATCC 15499, 24 h, read-out: DIZ; method in brief: as §1
# Salmonella typhi [10] = assay: Antimicrobial activity against Salmonella typhi ATCC 23564 assessed as diameter of inhibition zone at 80 uM after 24 hrs by Kirby -Baur disc diffusion method; assay type: functional, Salmonella enterica subsp. enterica serovar Typhi; details: Salmonella enterica, ATCC 23564, 24 h; read-out: DIZ
# Aspergillus niger [11] = assay: Antifungal activity against Aspergillus niger MTCC 1108 after 48 hrs; assay type: functional; details: MTCC 1108, 48 h
# Aspergillus niger [12] = assay: Antifungal activity against Aspergillus niger MTCC 1108 assessed as zone of inhibition at 20 uM after 48 hrs by disc diffusion method; assay type: functional; details: MTCC 1108, 48 h, read-out: IZ; method in brief: as §2
# Aspergillus niger [13] = assay: Antifungal activity against Aspergillus niger MTCC 1108 assessed as zone of inhibition at 80 uM after 48 hrs by disc diffusion method; assay type: functional; details: MTCC 1108, 48 h, read-out: IZ; method in brief: as §2
# HCT-116 = assay: Cytotoxicity against human HCT116 cells after 24 hrs by MTT assay; assay type: functional, cell-based; method in brief: as §3
# Bacillus cereus [14] = assay: Antimicrobial activity against Bacillus cereus MTCC 7350 assessed as diameter of inhibition zone at 20 uM after 24 hrs by Kirby -Baur disc diffusion method; assay type: functional; details: MTCC 7350, 24 h, read-out: DIZ; method in brief: as §1
# Aspergillus flavus [15] = assay: Antifungal activity against Aspergillus flavus MTCC 1021 assessed as zone of inhibition at 20 uM after 48 hrs by disc diffusion method; assay type: functional; method in brief: as §2
# HepG2 = assay: Cytotoxicity against human HepG2 cells after 24 hrs by MTT assay; assay type: functional, cell-based; method in brief: as §3
# Escherichia coli [16] = assay: Antimicrobial activity against Escherichia coli ATCC 35218 assessed as diameter of inhibition zone at 80 uM after 24 hrs by Kirby -Baur disc diffusion method; assay type: functional; details: ATCC 35218, 24 h, read-out: DIZ; method in brief: as §1
# Trichoderma viride [17] = assay: Antifungal activity against Trichoderma viride MTCC 1107 assessed as zone of inhibition at 80 uM after 48 hrs by disc diffusion method; assay type: functional; details: MTCC 1107, 48 h, read-out: IZ; method in brief: as §2
# Bacillus cereus [18] = assay: Antimicrobial activity against Bacillus cereus MTCC 7350 assessed as diameter of inhibition zone at 80 uM after 24 hrs by Kirby -Baur disc diffusion method; assay type: functional; details: MTCC 7350, 24 h, read-out: DIZ; method in brief: as §1
# Aspergillus flavus [19] = assay: Antifungal activity against Aspergillus flavus MTCC 1021 after 48 hrs; assay type: functional; details: MTCC 1021, 48 h
# HeLa = assay: Cytotoxicity against human HeLa cells after 24 hrs by MTT assay; assay type: functional, cell-based; method in brief: as §3
# Pseudomonas aeruginosa [20] = assay: Antimicrobial activity against Pseudomonas aeruginosa ATCC 15499 after 24 hrs by broth micro serial dilution method; assay type: functional; details: ATCC 15499, 24 h
# Method in brief: (§4)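 This was broth microdilution in autoclaved Mueller-Hinton broth. 150 µL of compound per well was serially diluted […], and 50 µL of test organism was added. Plates were incubated 24 h at 37 °C and optical density was read.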
# Bacillus cereus [21] = assay: Antimicrobial activity against Bacillus cereus MTCC 7350 assessed as diameter of inhibition zone at 40 uM after 24 hrs by Kirby -Baur disc diffusion method; assay type: functional; details: MTCC 7350, 24 h, read-out: DIZ; method in brief: as §1
# Escherichia coli [22] = assay: Antimicrobial activity against Escherichia coli ATCC 35218 after 24 hrs by broth micro serial dilution method; assay type: functional; details: ATCC 35218, 24 h; method in brief: as §4
# Trichoderma viride [23] = assay: Antifungal activity against Trichoderma viride MTCC 1107 after 48 hrs; assay type: functional; details: MTCC 1107, 48 h
# Salmonella typhi [24] = assay: Antimicrobial activity against Salmonella typhi ATCC 23564 assessed as diameter of inhibition zone at 20 uM after 24 hrs by Kirby -Baur disc diffusion method; assay type: functional, Salmonella enterica subsp. enterica serovar Typhi; details: Salmonella enterica, ATCC 23564, 24 h; read-out: DIZ
# Escherichia coli [25] = assay: Antimicrobial activity against Escherichia coli ATCC 35218 assessed as diameter of inhibition zone at 40 uM after 24 hrs by Kirby -Baur disc diffusion method; assay type: functional; details: ATCC 35218, 24 h, read-out: DIZ; method in brief: as §1
# Salmonella typhi [26] = assay: Antimicrobial activity against Salmonella typhi ATCC 23564 assessed as diameter of inhibition zone at 40 uM after 24 hrs by Kirby -Baur disc diffusion method; assay type: functional, Salmonella enterica subsp. enterica serovar Typhi; details: Salmonella enterica, ATCC 23564, 24 h; read-out: DIZ
# Bacillus cereus [27] = assay: Antimicrobial activity against Bacillus cereus MTCC 7350 after 24 hrs by broth micro serial dilution method; assay type: functional; details: MTCC 7350, 24 h; method in brief: as §4
# Curvularia lunata [28] = assay: Antifungal activity against Curvularia lunata MTCC 581 assessed as zone of inhibition at 20 uM after 48 hrs by disc diffusion method; assay type: functional; details: MTCC 581, 48 h, read-out: IZ; method in brief: as §2
# Aspergillus niger [29] = assay: Antifungal activity against Aspergillus niger MTCC 1108 assessed as zone of inhibition at 40 uM after 48 hrs by disc diffusion method; assay type: functional; details: MTCC 1108, 48 h, read-out: IZ; method in brief: as §2
# Trichoderma viride [30] = assay: Antifungal activity against Trichoderma viride MTCC 1107 assessed as zone of inhibition at 40 uM after 48 hrs by disc diffusion method; assay type: functional; details: MTCC 1107, 48 h, read-out: IZ; method in brief: as §2
# Aspergillus flavus [31] = assay: Antifungal activity against Aspergillus flavus MTCC 1021 assessed as zone of inhibition at 80 uM after 48 hrs by disc diffusion method; assay type: functional; details: MTCC 1021, 48 h, read-out: IZ; method in brief: as §2
# Curvularia lunata [32] = assay: Antifungal activity against Curvularia lunata MTCC 581 assessed as zone of inhibition at 80 uM after 48 hrs by disc diffusion method; assay type: functional; details: MTCC 581, 48 h, read-out: IZ; method in brief: as §2
# Trichoderma viride [33] = assay: Antifungal activity against Trichoderma viride MTCC 1107 assessed as zone of inhibition at 20 uM after 48 hrs by disc diffusion method; assay type: functional; details: MTCC 1107, 48 h, read-out: IZ; method in brief: as §2
# Staphylococcus aureus [34] = assay: Antimicrobial activity against Staphylococcus aureus ATCC 11632 after 24 hrs by broth micro serial dilution method; assay type: functional; details: ATCC 11632, 24 h; method in brief: as §4
# Escherichia coli [35] = assay: Antimicrobial activity against Escherichia coli ATCC 35218 assessed as diameter of inhibition zone at 20 uM after 24 hrs by Kirby -Baur disc diffusion method; assay type: functional; details: ATCC 35218, 24 h, read-out: DIZ; method in brief: as §1
# Curvularia lunata [36] = assay: Antifungal activity against Curvularia lunata MTCC 581 after 48 hrs; assay type: functional; details: MTCC 581, 48 h
compound,measurement,setting,value
COc1ccc(NS(=O)(=O)c2ccc(/N=C(/C=C(O)/C=C/c3ccc(O)c(OC)c3)\C=C\c3ccc(O)c(OC)c3)cc2)nn1,zone of inhibition at 80 µM,Staphylococcus aureus [1],17 mm
same,inhibition in vivo at 200 mg/kg,Mus musculus,35.4%
same,zone of inhibition at 40 µM,Aspergillus flavus [2],9 mm
same,zone of inhibition at 20 µM,Staphylococcus aureus [3],9 mm
same,MIC,Salmonella typhi [4],20 µM
same,IC50,QG-56,25 µM
same,diameter of the inhibition zone (DIZ),Pseudomonas aeruginosa [5],inactive
same,zone of inhibition at 40 µM,Pseudomonas aeruginosa [6],10 mm
same,zone of inhibition at 40 µM,Staphylococcus aureus [7],14 mm
same,zone of inhibition at 40 µM,Curvularia lunata [8],15 mm
same,zone of inhibition at 80 µM,Pseudomonas aeruginosa [9],14 mm
same,zone of inhibition at 80 µM,Salmonella typhi [10],19 mm
same,MIC,Aspergillus niger [11],40 µM
same,zone of inhibition at 20 µM,Aspergillus niger [12],10 mm
same,zone of inhibition at 80 µM,Aspergillus niger [13],14 mm
same,IC50,HCT-116,25 µM
same,zone of inhibition at 20 µM,Bacillus cereus [14],9 mm
same,inhibition zone (IZ),Aspergillus flavus [15],inactive
same,IC50,HepG2,25 µM
same,zone of inhibition at 80 µM,Escherichia coli [16],21 mm
same,zone of inhibition at 80 µM,Trichoderma viride [17],19 mm
same,zone of inhibition at 80 µM,Bacillus cereus [18],14 mm
same,MIC,Aspergillus flavus [19],> 80 µM
same,IC50,HeLa,50 µM
same,MIC,Pseudomonas aeruginosa [20],20 µM
same,zone of inhibition at 40 µM,Bacillus cereus [21],11 mm
same,MIC,Escherichia coli [22],20 µM
same,MIC,Trichoderma viride [23],20 µM
same,zone of inhibition at 20 µM,Salmonella typhi [24],13 mm
same,zone of inhibition at 40 µM,Escherichia coli [25],18 mm
same,zone of inhibition at 40 µM,Salmonella typhi [26],16 mm
same,MIC,Bacillus cereus [27],20 µM
same,zone of inhibition at 20 µM,Curvularia lunata [28],12 mm
same,zone of inhibition at 40 µM,Aspergillus niger [29],14 mm
same,zone of inhibition at 40 µM,Trichoderma viride [30],16 mm
same,zone of inhibition at 80 µM,Aspergillus flavus [31],10 mm
same,zone of inhibition at 80 µM,Curvularia lunata [32],18 mm
same,zone of inhibition at 20 µM,Trichoderma viride [33],12 mm
same,MIC,Staphylococcus aureus [34],20 µM
same,zone of inhibition at 20 µM,Escherichia coli [35],16 mm
same,MIC,Curvularia lunata [36],20 µM
